High-throughput results: PubChem, several laboratories
STAT1 blocker = STAT1 signaling inhibition | NIH 3T3 STAT1-luciferase reporter, IFN-gamma, luminescence | inhibition, % at 5.5 µM | 0.35% of 200,000 active | AID 920;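 active = inhibition above a set limit, the mean inhibition across all tested compounds plus 3 SD, cut at about 34% in these data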;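 also: 0% = IFN-gamma with DMSO and 100% = IFN-gamma with 300 µM nifuroxazide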
STAT3 act = increases IL-6 driven STAT3 reporter signal | activation (% of control), % at 5.6 µM | AID 871 | U3A cells, IL-6 STAT3-luciferase reporter, luminescence; 100% = signal with IL-6 EC80 alone | 0.91% of 190,000 active;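 active = activation above the screen-wide mean of compound activation plus 3 SD, cut at about 130% in these data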;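 also: 0% = background luminescence of wells with medium and substrate only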
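Material: STAT3-luciferase reporter U3A cells. Controls: IL-6-treated wells, 100% activation. Read-out: % activation versus median of IL-6-stimulated wells. Probe or stimulus: IL-6 stimulus at 33 ng/mL final. Timing: compound 1 h, then IL-6 6 h at 37 °C. Signal: reporter luminescence signal.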
NF-kB expr up = NF-kB expression increase, human neuronal cells; NF-kB reporter expression; active compounds read high; fold change at 12.5 µM; 1.6% of 190,000 active; in the data active = fold change above about 3.3
STAT1 act = STAT1 signaling activation | AID 932 | NIH 3T3 STAT1-luciferase reporter, IFN-gamma, luminescence; 100% = IFN-gamma alone, no compound | activation (% of control), % at 5.5 µM | 2.6% of 200,000 active;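 active = activation above the screen-wide mean activation plus 3 SD, cut at about 130% in these data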;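 also: raw ratio to IFN-gamma control signal so 100% means no change and 0% no light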
STAT3 inh = inhibitors of IL-6 induced STAT3 signaling; U3A cells, IL-6 STAT3-luciferase reporter, luminescence; host cell line lacks STAT1; AID 862; inhibition, % at 5.5 µM; 0.89% of 190,000 active;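 active = inhibition above the mean inhibition across all screened compounds plus 3 SD, cut at about 44% in these data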;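 also: 0% = DMSO only wells and 100% = 100 µM nifuroxazide control wells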
APP 5'UTR act = activates APP 5'UTR luciferase reporter; activation, % at 2 µM; SH-SY5Y APP 5'UTR luciferase reporter, luminescence; zero percent = DMSO vehicle wells; AID 1276; 1% of 190,000 active;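 active = activation above a set limit, based on mean plus 3 SD of controls, cut at about 140% in these data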
Numbers without * were called inactive; . = not tested or not shown. The list is not random: actives were taken first. Their share in the collection is about 5.1%.

SMILES | STAT1 blocker | STAT3 act | NF-kB expr up | STAT1 act | STAT3 inh | APP 5'UTR act
O=[N+]([O-])c1cc(CN2CCCC2)ccc1Sc1ccc(Cl)cc1 | 1 | 105 | 1.1 | 97 | 1 | 16
CCOc1ccccc1NC(=O)NCc1ccc(F)cc1 | 1 | 97 | 0.9 | 99 | 14 | 5
Cc1cccc(OCC(=O)N2CCC(c3ccccc3)C2)c1 (configuration not stated) | -22 | 103 | 2.2 | 121 | -1 | 131
c1csc(-c2csc(-c3cccs3)n2)c1 | -31 | 105 | 2 | 128 | -1 | 53
NC(=O)C1(N2CCCCC2)CCN(C2CC(=O)NC2=O)CC1 (configuration not stated) | -3 | 109 | 1.2 | 105 | -8 | -23
Fc1ccc(-c2nnc(CSc3nnc4ccccn34)o2)cc1 | -26 | 105 | 2 | 124 | -8 | 10
COc1cc(OC)cc(-c2cc3nc(C)c(CCC(=O)O)c(C)n3n2)c1 | 53* | 31 | 0.29 | 52 | 88* | -78
O=[N+]([O-])c1ccc(S(=O)(=O)N/N=C/c2ccco2)cc1 | -4 | 102 | 1 | 102 | 2 | 13
Cc1ccc(NC(=O)c2ccc3ccccc3n2)nc1 | -51 | 153* | 6.2* | 147* | -52 | 155*
Cc1ccc(NC(=O)c2cc(C)n(-c3ccccc3)c2C)cc1 | 39* | 24 | 0.33 | 65 | 88* | 52
CCOc1nc2ccccc2cc1C=O | -7 | 105 | 0.99 | 104 | 1 | -57
Cc1nnnn1CC(=O)Nc1ccccc1[N+](=O)[O-] | -4 | 105 | 0.93 | 103 | -4 | 1
O=C(CNC(=O)c1ccc([N+](=O)[O-])cc1)c1ccccc1 | -38 | 99 | 1.7 | 134* | 12 | 76
Fc1ccc(/C=N/n2cnn(Cc3ccccc3Cl)c2=S)cc1 | 6 | 95 | 1.1 | 93 | 9 | -62
O=C(/C=C/Nc1ccc(F)c(F)c1)c1ccc(Br)cc1 | -44 | 97 | 8.1* | 141* | 2 | 163*
CC(=O)NCCOc1ccc2oc3ccccc3c2c1 | -33 | 98 | 2.2 | 130* | 6 | 17
COCCn1c(C)cc(C(=O)CSc2nc3ccccc3s2)c1C | -17 | 67 | 0.68 | 118 | 39 | 204*
Cn1c2c(c(=O)c3ccccc31)CCC(C)(C)O2 | -6 | 97 | 1.4 | 105 | 6 | 5
COc1ccc(-c2csc(-c3cccnc3)n2)cc1C | -56 | 108 | 2.8 | 150* | -7 | 73
C=CCn1c(SCC(=O)N2CCc3ccccc3C2)nc2sc(C)c(C)c2c1=O | 6 | 107 | 0.83 | 95 | -7 | 18
COC(=O)c1ccnc(SCC(=O)c2ccccc2)c1 | -35 | 104 | 2 | 132* | 4 | 119
COC(=O)c1sc(Nc2ccccc2)nc1C | -30 | 105 | 1.9 | 128 | 0 | 35
COCCn1c(-c2ccc(OC)cc2)cnc1SCC(=O)Nc1cccc2ccccc12 | 3 | 111 | 1 | 97 | -7 | -2
Cn1nc(C(F)(F)F)cc1Oc1ncc(C(F)(F)F)cc1Cl | -1 | 96 | 1.3 | 101 | 12 | 18
Cc1ccc2[nH]c3c(c2c1)CN(C(=O)CN1CCCc2ccccc21)CC3 | -1 | 133* | 0.83 | 99 | -35 | -2
SMILES | STAT1 blocker | STAT3 act | NF-kB expr up | STAT1 act | STAT3 inh | APP 5'UTR act
COc1ccc(-c2noc(-c3ccoc3C)n2)cc1OC | -46 | 93 | 3.6* | 143* | 14 | 61
C=CCSC(=C(C#N)C#N)c1cc2c([nH]1)CCCC2 | 6 | 87 | 7.3* | 95 | 17 | 16
COc1ccc(N=Cc2nc(-c3ccco3)oc2O)cc1 | -39 | 101 | 2.4 | 136* | 2 | 26
NS(=O)(=O)c1ccc(CCNC(=O)CCCCCn2c(=S)[nH]c3ccc(Br)cc3c2=O)cc1 | 12 | 99 | 1.1 | 90 | 6 | 4
CCOCCCNC(=O)CSc1nc2nc(C)c(Cc3ccccc3)c(C)n2n1 | 10 | 105 | 1.2 | 91 | 0 | -3
CCCn1c(N)c(N(CCOC)C(=O)/C=C/c2cccc(Cl)c2)c(=O)[nH]c1=O | 11 | 100 | 1.2 | 88 | 5 | 4
Cc1ccc(NC(=O)C(=O)NCc2ccccn2)cc1 | -38 | 99 | 2.4 | 134* | 4 | 27
CNC(=S)N/N=C/c1ccc(C(C)C)cc1 | -39 | 91 | . | 129* | 18 | 64
COCCNC(=O)c1cc(-c2cccs2)on1 | -39 | 115 | 6.4* | 135* | -13 | 27
C=C(C)Cn1c(C)cc(C)c(S(=O)(=O)c2cccc(C)c2)c1=O | 11 | 98 | 0.97 | 90 | 7 | 14
O=C(Nc1ccccc1F)c1ccc(CSc2ncccn2)cc1 | -43 | 100 | 3.1 | 138* | 7 | 155*
c1ccc(OCCSc2nnc3sc4ccccc4n23)cc1 | 50* | 31 | 1.4 | 54 | 87* | 120
O=C(O)c1cccc(NC(=S)NC(=O)c2ccc(-c3ccccc3)cc2)c1 | 5 | 76 | 3.3* | 96 | 30 | 44
O=C(Nc1ccc2nc(C3CC3)n(Cc3ccc(F)cc3)c(=O)c2c1)c1ccco1 | -14 | 81 | 0.5 | 113 | 28 | 23
CN(Cc1ccccc1)C(=S)Nc1ccc2nc3n(c(=O)c2c1)CCCCC3 | -1 | 93 | 1.1 | 98 | 11 | 5
CNc1ncc(C(=O)c2ccc(Cl)c(Cl)c2)s1 | -28 | 107 | 4.3* | 125 | -7 | 0
O=C(/C=C/Nc1ccccc1C(F)(F)F)c1ccco1 | 0 | 70 | 6.7* | 100 | 39 | 228*
O=C(Nc1cc(S(=O)(=O)N2CCCCC2)ccc1O)c1ccccc1NS(=O)(=O)c1ccc(F)cc1 | 1 | 99 | 0.98 | 99 | 4 | -6
CC1=C(C(=O)N2CCOCC2)C(c2ccc(OC(F)F)cc2)NC(=S)N1c1ccccc1 (configuration not stated) | 2 | 103 | 1.3 | 99 | 6 | -13
Clc1ccccc1-c1nc(-c2cccnc2)no1 | -31 | 120 | 1.4 | 129* | -21 | 111
O=C(COc1ccc2c(c1)CCC2)N1CCc2ccccc21 | -37 | 106 | 2.7 | 134* | 3 | 93
Cc1cccc(NS(=O)(=O)c2cccs2)n1 | 7 | 100 | 0.98 | 93 | 4 | 21
Cc1cccc(Nc2nc(N)nc(CSc3nccn3C)n2)c1 | -40 | 109 | 2 | 136* | -6 | 26
Clc1ccc(-c2csc(Nc3ccccc3)[n+]2Cc2ccco2)c(Cl)c1 | -43 | 103 | 0.96 | 140* | -4 | 38
Clc1cc(Br)ccc1OCCOCCN1CCOCC1 | -9 | 100 | 3.6* | 108 | 4 | 11
COc1cc(/C=N/N=C(N)N)ccc1OCc1ccccc1Cl | 11 | 92 | 4.3* | 90 | 12 | 13
